Measurements gathered from unrelated publications.
Lines come from different studies, so protocols differ.
Matrix: plasma

Compound | species | route | dose | setting | bioavailability [%]
Oc1ccc(C(c2ccc(O)cc2)(C(F)(F)F)C(F)(F)F)cc1 | mouse | oral | 34 mg/kg | single dose | 3 to 6
CC(C)(NC(=O)O[C@@H]1CN2CCC1CC2)c1csc(-c2ccc(F)cc2)n1 | CD-1 mouse | oral | 10 mg/kg | – | 74
COc1nc2[nH]c(C(F)(F)F)nc2nc1Nc1ccc(OC(F)(F)F)cc1F | C57BL/6 mouse | oral | 10 mg/kg | – | 21
CC(C)c1cnn2c(NCc3ccccc3)cc(NC[C@H]3CCNC[C@@H]3O)nc12 | male CD-1 mouse | oral | 10 mg/kg | – | 30
CC[C@H](C)[C@@H]1NC(=O)[C@@](C)(NC(=O)[C@H](CCCNC(=N)N)NC(=O)[C@H](CC(C)C)NC(=O)[C@@H](NC(=O)[C@H](CCC(N)=O)NC(=O)[C@H](CC(C)C)NC(C)=O)[C@@H](C)O)CCCC=CCCC[C@@](C)(C(=O)N[C@@H](CC(C)C)C(=O)N[C@@H](Cc2ccc3ccccc3c2)C(N)=O)NC(=O)[C@H](CCCNC(=N)N)NC(=O)[C@H](CCC(N)=O)NC1=O | male BALB/c mouse | intraperitoneal | 5 mg/kg | – | 81.1
Cc1ccc2cncc(N3CCc4c(cc(Cn5ccnc5)cc4-c4cn(C)nc4C(F)(F)F)C3=O)c2c1 | male CD-1 mouse | oral | 50 mg/kg | – | 56
CCOc1ccc(Cc2cc([C@@H]3O[C@H](CO)[C@@H](O)[C@H](O)[C@H]3O)ccc2Cl)cc1 | male C57BL/6 mouse | oral | 1 mg/kg | – | 67
CCc1cc(OC)c2nccc(N3CCc4c(cc(Cn5ccnc5)cc4-c4cn(C)nc4C(F)(F)F)C3=O)c2c1 | male CD-1 mouse | oral | 50 mg/kg | – | 194
NC[C@@H]1O[C@H](O[C@H]2[C@@H](O)[C@H](O[C@@H]3[C@@H](O)[C@H](N)C[C@H](N)[C@H]3O[C@H]3O[C@H](CO)[C@@H](O)[C@H](O)[C@H]3N)O[C@@H]2CO)[C@H](N)[C@@H](O)[C@@H]1O | male BALB/c mouse | oral | 500 mg/kg | – | 0.3
CCc1ccc(Cc2cc([C@@H]3O[C@H](CO)[C@@H](O)[C@H](O)[C@H]3O)cc3c2CCC3)cc1 | male C57BL/6 mouse | oral | 0.3 mg/kg | – | > 100
O=[N+]([O-])c1cccc2[nH]c(CNc3nc(N4CCOCC4)nc4c3ncn4-c3ccsc3)nc12 | mouse | intravenous | 1 mg/kg | – | 0
Cc1c(C(=O)Nc2ccc(F)c(Cl)c2)sc(N)c1C(N)=O | male CD-1 mouse | oral | 10 mg/kg | – | 46
CN[C@@H](C)C(=O)N[C@H]1CN(C(=O)CC(C)C)CC[C@H]2CC[C@@H](C(=O)NC(c3ccccc3)c3ccccc3)N2C1=O | SCID mouse | oral | 100 mg/kg | tumour-bearing | 42.7
O=C(Nc1nccs1)C(c1cc(F)ccc1O)N1Cc2ccccc2C1=O (stereo not drawn) | mouse | oral | 20 mg/kg | – | 26
COc1cc(OC)c2nccc(N3CCc4c(cc(Cn5ccnc5)cc4-c4cn(C)nc4C(F)(F)F)C3=O)c2c1 | male CD-1 mouse | oral | 50 mg/kg | – | 452
N[C@@H](CSSC[C@H](N)C(=O)O)C(=O)O | Kunming mouse | oral | 100 mg/kg | – | 25.6
COc1ccc2nccc(N3CCc4c(cc(Cn5ccnc5)cc4-c4cn(C)nc4C(F)(F)F)C3=O)c2c1 | male CD-1 mouse | oral | 10 mg/kg | – | 34
CC(C)(C)c1cc(NC(=O)Nc2ccc(Oc3ccnc4[nH]c(=O)cnc34)cc2F)n(-c2ccccc2)n1 | BALB/c mouse | oral | 10 mg/kg | – | 54
